What all share (type): functional, cell-based
The test system of one assay is SMMC-7721. The assay can be described thus: Anticancer activity against human SMMC7721 cells assessed as reduction in cell viability incubated for 48 hrs MTT assay. As to conditions: SMMC-7721, 48 h. In outline:
(§1)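 MTT assay on human hepatocarcinoma SMMC-7721, lung carcinoma A549 and nasopharyngeal carcinoma CNE2 cells, with matrine as comparator and cisplatin as positive control. IC50 is the concentration that lowers optical density of treated cells by 50% versus untreated cells, given as the mean ± SD of three experiments.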
On the technique in general: Formazan colour is commonly taken as a measure of viable cells.

In another assay the test system is A549. The assay can be described thus: Anticancer activity against human A549 cells assessed as reduction in cell viability incubated for 48 hrs MTT assay. As to conditions: A549, 48 h. The gist of the method:
as §1

For the next assay, the system named is CNE-2. The assay can be described thus: Anticancer activity against human CNE2 cells assessed as reduction in cell viability incubated for 48 hrs MTT assay. The following applies: CNE-2, 48 h. In outline: as §1

Structures are written as SMILES. A value given as a limit tells only on which side of the number the result lay.

With `O=C1/C(=C/c2cccn2Cc2ccc(Cl)cc2)CC[C@@H]2[C@H]3CCCN4CCC[C@@H](CN12)[C@@H]34`, the IC50 in the assay with SMMC-7721 turned out to be 21.6 µM; with A549, 21.6 µM; in the assay with CNE-2, 15.2 µM.
As to `Cc1cccc(Cn2cc(/C=C3\CC[C@@H]4[C@H]5CCCN6CCC[C@@H](CN4C3=O)[C@@H]56)c3ccccc32)c1`, the values for the IC50 in the assay with SMMC-7721, in the assay with A549 and with CNE-2 were 8.52 µM, 9.24 µM and 7.91 µM, respectively.
As to `CC(C)(C)c1ccc(Cn2ccc3cc(/C=C4\CC[C@@H]5[C@H]6CCCN7CCC[C@@H](CN5C4=O)[C@@H]67)ccc32)cc1`, the IC50 turned out to be 10.7 µM with SMMC-7721, 10.9 µM in the assay on A549 and 8.99 µM in the assay with CNE-2.
On to `O=C1/C(=C/c2cccn2Cc2cccc(Br)c2)CC[C@@H]2[C@H]3CCCN4CCC[C@@H](CN12)[C@@H]34`, for which the results for the IC50 with SMMC-7721, in the assay with A549 and in the assay on CNE-2 were 16.2 µM, 13.8 µM and 15 µM, respectively.
On to `CC(C)(C)c1ccc(Cn2cc(/C=C3\CC[C@@H]4[C@H]5CCCN6CCC[C@@H](CN4C3=O)[C@@H]56)c3ccccc32)cc1`, for which the IC50 in the assay on SMMC-7721 was determined as 9.55 µM; in the assay on A549, 9.68 µM; in the assay on CNE-2, 7.73 µM.
The like results for `O=C1/C(=C/c2ccc3c(ccn3Cc3ccc4ccccc4c3)c2)CC[C@@H]2[C@H]3CCCN4CCC[C@@H](CN12)[C@@H]34` were, in that order, 27 µM, 30.2 µM and 14.3 µM.
On to `O=C1/C(=C/c2ccc3c(ccn3Cc3cccc(Cl)c3)c2)CC[C@@H]2[C@H]3CCCN4CCC[C@@H](CN12)[C@@H]34`, for which the IC50 came to 25.8 µM with SMMC-7721, 29.9 µM in the assay with A549 and 14.6 µM in the assay on CNE-2.
The like results for `COc1ccc2c(c1)c(/C=C1\CC[C@@H]3[C@H]4CCCN5CCC[C@@H](CN3C1=O)[C@@H]45)cn2Cc1ccc2ccccc2c1` were, in that order, 6.89 µM, 7.45 µM and 6.72 µM.
In the case of `Cc1cc(C)cc(Cn2cccc2/C=C2\CC[C@@H]3[C@H]4CCCN5CCC[C@@H](CN3C2=O)[C@@H]45)c1`, the IC50 in the assay on SMMC-7721 is 49.4 µM; with A549, more than 50 µM; in the assay on CNE-2, 32.1 µM.
On to `Cn1cccc1/C=C1\CC[C@@H]2[C@H]3CCCN4CCC[C@@H](CN2C1=O)[C@@H]34`, for which the IC50 with SMMC-7721, in the assay with A549 and in the assay with CNE-2 was more than 100 µM each time.
As for `O=C1/C(=C/c2cn(Cc3ccccc3Cl)c3ccccc23)CC[C@@H]2[C@H]3CCCN4CCC[C@@H](CN12)[C@@H]34`, the IC50 in the assay on SMMC-7721 stood at 17.6 µM; in the assay on A549 it was 18.3 µM; with CNE-2, 17.4 µM.
In the case of `O=C1/C(=C/c2cn(Cc3ccc(OCc4ccccc4)cc3)c3ccccc23)CC[C@@H]2[C@H]3CCCN4CCC[C@@H](CN12)[C@@H]34`, the figures for the IC50 in the assay with SMMC-7721, with A549 and with CNE-2 were 9.76 µM, 12.6 µM and 11.7 µM, respectively.
With `COc1ccc(Br)c(Cn2cccc2/C=C2\CC[C@@H]3[C@H]4CCCN5CCC[C@@H](CN3C2=O)[C@@H]45)c1`, the IC50 in the assay with SMMC-7721 is 12.2 µM; with A549, 14.5 µM; with CNE-2 it was 11.6 µM.
On to `O=C1/C(=C/c2cccn2Cc2ccc(Br)cc2)CC[C@@H]2[C@H]3CCCN4CCC[C@@H](CN12)[C@@H]34`, for which the results for the IC50 in the assay on SMMC-7721, in the assay on A549 and in the assay with CNE-2 were 17.6 µM, 22.9 µM and 17.8 µM, respectively.
For the molecule `O=C1/C(=C/c2cn(Cc3ccc(OC(F)(F)F)cc3)c3ccccc23)CC[C@@H]2[C@H]3CCCN4CCC[C@@H](CN12)[C@@H]34`, the IC50 with SMMC-7721 came to 6.82 µM; with A549 it was 7.03 µM; in the assay with CNE-2, 6.64 µM.
On to `Cc1ccccc1Cn1cccc1/C=C1\CC[C@@H]2[C@H]3CCCN4CCC[C@@H](CN2C1=O)[C@@H]34`, for which the IC50 was determined as 22.4 µM with SMMC-7721, 29.3 µM in the assay with A549 and 28.4 µM in the assay with CNE-2.
As to `COc1ccc(Cn2cccc2/C=C2\CC[C@@H]3[C@H]4CCCN5CCC[C@@H](CN3C2=O)[C@@H]45)cc1`, the IC50 in the assay with SMMC-7721 came to 41.6 µM; with A549 it was 39.1 µM; with CNE-2 it was 28.8 µM.
Take `Cc1cccc(Cn2cccc2/C=C2\CC[C@@H]3[C@H]4CCCN5CCC[C@@H](CN3C2=O)[C@@H]45)c1`: the IC50 with SMMC-7721 came out at 30.7 µM; in the assay with A549, 44.3 µM; in the assay with CNE-2, 24.5 µM.
Regarding `O=C1/C(=C/c2cccn2Cc2ccc(OC(F)(F)F)cc2)CC[C@@H]2[C@H]3CCCN4CCC[C@@H](CN12)[C@@H]34`, the IC50 in the assay with SMMC-7721 was found to be 36.6 µM; in the assay with A549 it was 47.1 µM; with CNE-2, 23.9 µM.
Turning to `O=C1/C(=C/c2cn(Cc3cccc(Cl)c3)c3ccc(Br)cc23)CC[C@@H]2[C@H]3CCCN4CCC[C@@H](CN12)[C@@H]34`, the figures for the IC50 with SMMC-7721, with A549 and in the assay on CNE-2 were 9.81 µM, 16.8 µM and 8.5 µM, respectively.
The like results for `O=C1/C(=C/c2cccc3c2ccn3Cc2cccc(Cl)c2)CC[C@@H]2[C@H]3CCCN4CCC[C@@H](CN12)[C@@H]34` were, in that order, 6.83 µM, 7.07 µM and 6.64 µM.
The matching figures for `COc1ccc(Cn2cc(/C=C3\CC[C@@H]4[C@H]5CCCN6CCC[C@@H](CN4C3=O)[C@@H]56)c3ccccc32)cc1OC`: 11.8 µM, 12.5 µM and 11.6 µM.
As for `COc1ccc2c(c1)c(/C=C1\CC[C@@H]3[C@H]4CCCN5CCC[C@@H](CN3C1=O)[C@@H]45)cn2Cc1ccc(Cl)cc1`, the results for the 50% inhibitory concentration (IC50) with SMMC-7721, with A549 and in the assay on CNE-2 were 5.65 µM, 7.12 µM and 4.65 µM, respectively.
As for `COc1ccc2c(/C=C3\CC[C@@H]4[C@H]5CCCN6CCC[C@@H](CN4C3=O)[C@@H]56)cn(Cc3ccc4ccccc4c3)c2c1`, the IC50 in the assay with SMMC-7721 was 9.06 µM; with A549, 13.2 µM; in the assay with CNE-2, 5.42 µM.
`COc1cccc(Cn2cc(/C=C3\CC[C@@H]4[C@H]5CCCN6CCC[C@@H](CN4C3=O)[C@@H]56)c3ccccc32)c1`: the IC50 with SMMC-7721 stood at 13.7 µM; in the assay on A549 it was 15.3 µM; in the assay on CNE-2, 9.31 µM.
For the molecule `O=C1/C(=C/c2cn(Cc3ccc(Br)cc3)c3ccccc23)CC[C@@H]2[C@H]3CCCN4CCC[C@@H](CN12)[C@@H]34`, the IC50 is 16.8 µM with SMMC-7721, 18.1 µM in the assay on A549 and 14.7 µM in the assay on CNE-2.
Take `COc1ccc2c(c1)c(/C=C1\CC[C@@H]3[C@H]4CCCN5CCC[C@@H](CN3C1=O)[C@@H]45)cn2Cc1ccccc1Cl`: the IC50 in the assay with SMMC-7721 is 6.21 µM; in the assay with A549, 6.33 µM; with CNE-2 it was 6.06 µM.
The like results for `CC(C)(C)c1cc(Cn2cccc2/C=C2\CC[C@@H]3[C@H]4CCCN5CCC[C@@H](CN3C2=O)[C@@H]45)cc(C(C)(C)C)c1` were, in that order, more than 40 µM, more than 40 µM and more than 40 µM.
Regarding `COc1cc(Cn2cc(/C=C3\CC[C@@H]4[C@H]5CCCN6CCC[C@@H](CN4C3=O)[C@@H]56)c3ccccc32)cc(OC)c1OC`, the IC50 in the assay with SMMC-7721 was 15.5 µM; with A549, more than 50 µM; with CNE-2, 20 µM.
`COc1ccc2c(/C=C3\CC[C@@H]4[C@H]5CCCN6CCC[C@@H](CN4C3=O)[C@@H]56)cn(Cc3ccc(Cl)cc3)c2c1`: the IC50 was determined as 8.73 µM with SMMC-7721, 10.1 µM with A549 and 6.84 µM with CNE-2.
As for `Cc1ccc2c(c1)c(/C=C1\CC[C@@H]3[C@H]4CCCN5CCC[C@@H](CN3C1=O)[C@@H]45)cn2Cc1ccc2ccccc2c1`, the IC50 in the assay on SMMC-7721 came to 3.26 µM; with A549, 5.04 µM; in the assay with CNE-2, 3.53 µM.
Consider `O=C1/C(=C/c2cn(Cc3ccccc3)c3ccccc23)CC[C@@H]2[C@H]3CCCN4CCC[C@@H](CN12)[C@@H]34`, for which the IC50 in the assay with SMMC-7721 was 11.9 µM; in the assay on A549, 13.9 µM; in the assay with CNE-2, 10.8 µM.
With `O=C1/C(=C/c2cccn2Cc2ccccc2Cl)CC[C@@H]2[C@H]3CCCN4CCC[C@@H](CN12)[C@@H]34`, the IC50 in the assay with SMMC-7721 turned out to be 26 µM; with A549, 26.2 µM; with CNE-2 it was 26.3 µM.
Consider `O=C1/C(=C/c2cccn2Cc2ccccc2)CC[C@@H]2[C@H]3CCCN4CCC[C@@H](CN12)[C@@H]34`, for which the IC50 was 38.4 µM in the assay with SMMC-7721, 42.9 µM in the assay on A549 and 45.7 µM in the assay on CNE-2.
As for `COc1cccc(Cn2cccc2/C=C2\CC[C@@H]3[C@H]4CCCN5CCC[C@@H](CN3C2=O)[C@@H]45)c1`, the figures for the IC50 in the assay with SMMC-7721, in the assay with A549 and in the assay with CNE-2 were 13.4 µM, 29.8 µM and 7.05 µM, respectively.
Consider `O=C1/C(=C/c2cn(Cc3ccc(Cl)cc3)c3ccccc23)CC[C@@H]2[C@H]3CCCN4CCC[C@@H](CN12)[C@@H]34`, for which the results for the IC50 in the assay with SMMC-7721, with A549 and in the assay with CNE-2 were 11.2 µM, 12.1 µM and 11 µM, respectively.
Consider `O=C1/C(=C/c2cccn2Cc2ccccc2Br)CC[C@@H]2[C@H]3CCCN4CCC[C@@H](CN12)[C@@H]34`, for which the IC50 was 15.1 µM with SMMC-7721, 12 µM in the assay on A549 and 17.3 µM in the assay on CNE-2.
For the molecule `Cc1ccc(Cn2cc(/C=C3\CC[C@@H]4[C@H]5CCCN6CCC[C@@H](CN4C3=O)[C@@H]56)c3ccccc32)cc1`, the IC50 with SMMC-7721 stood at 9.12 µM; with A549 it was 9.84 µM; with CNE-2 it was 8.91 µM.

One may read the IC50 as the point on the concentration scale where inhibition reaches its midpoint.

(Values after ChEMBL document CHEMBL4184236, “Design, synthesis and biological evaluation of matrine derivatives as potential anticancer agents” (Bioorg Med Chem Lett, 2018).)
